{"source": "ChEMBL document CHEMBL1212734", "about": "“In vitro pharmacodynamics of levofloxacin and other aerosolized antibiotics under multiple conditions relevant to chronic pulmonary infection in cystic fibrosis” (2010)", "type_in_all_cases": "functional", "key": {"[1]": {"system": "Pseudomonas aeruginosa", "assay": "Antibacterial activity against Pseudomonas aeruginosa by broth dilution method", "in_short": "(§1)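 Broth microdilution MIC per CLSI reference method; twofold serial dilutions in cation-adjusted Mueller-Hinton broth. […] Endpoint read by OD600 and confirmed visually.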"}, "[2]": {"system": "Pseudomonas aeruginosa", "assay": "Antibacterial activity against Pseudomonas aeruginosa PA1054 assessed as inhibition of biofilm formation by microtiter plate reader assay", "in_short": "(§2)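 Biofilms of cystic fibrosis P. aeruginosa isolates were grown and tested by a previously described method. The endpoint was the biofilm inhibitory concentration, the drug level that prevents biofilm cell growth, compared against planktonic broth-microdilution MICs.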"}, "[3]": {"system": "Pseudomonas aeruginosa", "assay": "Antibacterial activity against Pseudomonas aeruginosa PA1042 by broth dilution method", "in_short": "as §1"}, "[4]": {"system": "Pseudomonas aeruginosa", "assay": "Antibacterial activity against Pseudomonas aeruginosa PA1054 by broth dilution method", "in_short": "as §1"}, "[5]": {"system": "Achromobacter xylosoxidans", "assay": "Antibacterial activity against Alcaligenes xylosoxidans by broth dilution method"}, "[6]": {"system": "Pseudomonas aeruginosa", "assay": "Antibacterial activity against Pseudomonas aeruginosa ATCC 27853 assessed as inhibition of biofilm formation by microtiter plate reader assay"}, "[7]": {"system": "Staphylococcus aureus", "assay": "Antibacterial activity against methicillin-sensitive Staphylococcus aureus by broth dilution method"}, "[8]": {"system": "Pseudomonas aeruginosa", "assay": "Antibacterial activity against Pseudomonas aeruginosa PA5063 assessed as inhibition of biofilm formation by microtiter plate reader assay", "in_short": "as §2"}, "[9]": {"system": "Pseudomonas aeruginosa", "assay": "Antibacterial activity against Pseudomonas aeruginosa PA5043 by broth dilution method", "in_short": "as §1"}, "[10]": {"system": "Pseudomonas aeruginosa", "assay": "Antibacterial activity against Pseudomonas aeruginosa PA1042 assessed as inhibition of biofilm formation by microtiter plate reader assay", "in_short": "as §2"}, "[11]": {"system": "Pseudomonas aeruginosa", "assay": "Antibacterial activity against Pseudomonas aeruginosa PA5063 by broth dilution method", "in_short": "as §1"}, "[12]": {"system": "Pseudomonas aeruginosa", "assay": "Antibacterial activity against Pseudomonas aeruginosa PA5043 assessed as inhibition of biofilm formation by microtiter plate reader assay", "in_short": "as §2"}, "[13]": {"system": "Burkholderia cepacia", "assay": "Antibacterial activity against Burkholderia cepacia clinical isolates by broth dilution method"}, "[14]": {"system": "Staphylococcus aureus", "assay": "Antibacterial activity against methicillin-resistant Staphylococcus aureus by broth dilution method", "in_short": "as §1"}, "[15]": {"system": "Pseudomonas aeruginosa", "assay": "Antibacterial activity against Pseudomonas aeruginosa ATCC 27853 by broth dilution method", "in_short": "as §1"}, "[16]": {"system": "Stenotrophomonas maltophilia", "assay": "Antibacterial activity against Stenotrophomonas maltophilia by broth dilution method"}}, "data": [{"smiles": "NCC[C@H](O)C(=O)N[C@@H]1C[C@H](N)[C@@H](O[C@H]2O[C@H](CN)[C@@H](O)[C@H](O)[C@H]2O)[C@H](O)[C@H]1O[C@H]1O[C@H](CO)[C@@H](O)[C@H](N)[C@H]1O", "note": "[AMIKACIN]", "values": [{"measurement": "MIC50", "setting": "[1]", "value": 16, "unit": "µg/mL"}, {"measurement": "MIC90", "setting": "[1]", "value": "> 128", "unit": "µg/mL"}, {"measurement": "BBC", "setting": "[2]", "value": 4, "unit": "µg/mL"}, {"measurement": "MIC", "setting": "[2]; Pseudomonas aeruginosa, PA1054", "value": 1, "unit": "µg/mL"}, {"measurement": "MIC", "setting": "[3]", "value": 4, "unit": "µg/mL"}, {"measurement": "MIC", "setting": "[4]", "value": 1, "unit": "µg/mL"}, {"measurement": "MIC50", "setting": "[5]", "value": "> 128", "unit": "µg/mL"}, {"measurement": "MIC90", "setting": "[5]", "value": "> 128", "unit": "µg/mL"}, {"measurement": "BBC", "setting": "[6]", "value": 8, "unit": "µg/mL"}, {"measurement": "MIC50", "setting": "[7]", "value": 1, "unit": "µg/mL"}, {"measurement": "MIC90", "setting": "[7]", "value": 4, "unit": "µg/mL"}, {"measurement": "BBC", "setting": "[8]", "value": 16, "unit": "µg/mL"}, {"measurement": "MIC", "setting": "[9]", "value": 64, "unit": "µg/mL"}, {"measurement": "BBC", "setting": "[10]", "value": 8, "unit": "µg/mL"}, {"measurement": "MIC", "setting": "[11]", "value": 2, "unit": "µg/mL"}, {"measurement": "BBC", "setting": "[12]", "value": 64, "unit": "µg/mL"}, {"measurement": "MIC50", "setting": "[13]", "value": 128, "unit": "µg/mL"}, {"measurement": "MIC90", "setting": "[13]", "value": "> 128", "unit": "µg/mL"}, {"measurement": "MIC50", "setting": "[14]", "value": 8, "unit": "µg/mL"}, {"measurement": "MIC90", "setting": "[14]", "value": 16, "unit": "µg/mL"}, {"measurement": "MIC", "setting": "[15]", "value": 2, "unit": "µg/mL"}, {"measurement": "MIC50", "setting": "[16]", "value": 128, "unit": "µg/mL"}, {"measurement": "MIC90", "setting": "[16]", "value": "> 128", "unit": "µg/mL"}]}, {"smiles": "O=C(O)c1cn(C2CC2)c2cc(N3CCNCC3)c(F)cc2c1=O", "note": "[CIPROFLOXACIN]", "values": [{"measurement": "MIC50", "setting": "[1]", "value": 1, "unit": "µg/mL"}, {"measurement": "MIC90", "setting": "[1]", "value": 8, "unit": "µg/mL"}, {"measurement": "MIC50", "setting": "[5]", "value": 4, "unit": "µg/mL"}, {"measurement": "MIC90", "setting": "[5]", "value": 16, "unit": "µg/mL"}, {"measurement": "MIC50", "setting": "[7]", "value": 0.125, "unit": "µg/mL"}, {"measurement": "MIC90", "setting": "[7]", "value": 0.5, "unit": "µg/mL"}, {"measurement": "MIC50", "setting": "[14]", "value": 16, "unit": "µg/mL"}, {"measurement": "MIC90", "setting": "[14]", "value": "> 32", "unit": "µg/mL"}, {"measurement": "MIC50", "setting": "[16]", "value": 4, "unit": "µg/mL"}, {"measurement": "MIC90", "setting": "[16]", "value": 16, "unit": "µg/mL"}]}]}
